ChEMBL document CHEMBL4043134, “Isolation and lipolytic activity of eurycomanone and its epoxy derivative from Eurycoma longifolia” (Bioorg Med Chem, 2017)
The source made the active and inactive calls. The rule behind the calls is not given here.

Assays:
[1] = test system: 3T3-L1; test: Antiobesity activity in mouse 3T3L1 cells assessed as reduction in accumulation of lipid droplets administered on day 4 post differentiation induction measured on day 9 by Oil Red O staining-based microscopic analysis; format: functional, cell-based
[2] = test system: 3T3-L1; test: Cytotoxicity against mouse 3T3L1 cells assessed as reduction in cell viability up to 100 uM after 6 to 48 hrs by CCK-8 assay; format: cell-based
[3] = test system: 3T3-L1; test: Antiobesity activity in mouse 3T3L1 cells assessed as increase in glycerol release after 24 hrs; format: functional, cell-based; conditions: for EC50: 3T3-L1, 24 h
Method in brief: (§1)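 3T3-L1 preadipocytes were differentiated with IBMX (0.5 mM), DEX (0.25 μM) and insulin (5 μg/mL) from day 0, then insulin alone, then plain 10% FBS/DMEM. On day 8 they were exposed to sample (DMSO stock diluted in phenol-red-free DMEM) for 24 h. Medium was mixed with free glycerol reagent (37 °C, 5 min) and read at A540, relative to control. Mean ± SEM, n=6.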

[4] = organism: Mus musculus; test: Induction of PKA phosphorylation in mouse 3T3-L1 cells at 12.5 uM in presence of 20 uM H-89 by immunoblotting; format: cell-based
[5] = target: Beta-3 adrenergic receptor (Mus musculus) (UniProt P25962); test: Activation of beta3 adrenergic receptor in mouse 3T3-L1 cells assessed as lipolytic activity by measuring increase in glycerol release at 25 uM administered 1 hr after beta3 adrenergic receptor inhibitor addition measured after 24 hrs in presence of 20 uM […] inhibitor propranolol; format: cell-based
Method in brief: (§2)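 Day-8 differentiated 3T3-L1 adipocytes were preincubated with the specified inhibitor for 1 h, then incubated with sample plus inhibitor for 24 h in phenol-red-free DMEM. Released glycerol in the medium was quantified with free glycerol reagent (37 °C, 5 min, A540) and expressed relative to control.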

[6] = test system: Mus musculus; test: Activation of ERK in mouse 3T3-L1 cells assessed as lipolytic activity by measuring increase in glycerol release at 25 uM administered 1 hr after ERK inhibitor addition measured after 24 hrs in presence of 20 uM ERK inhibitor PD 98059; format: cell-based; method in brief: as §2
[7] = test system: Mus musculus; test: Activation of PKA in mouse 3T3-L1 cells assessed as lipolytic activity by measuring increase in glycerol release at 25 uM administered 1 hr after PKA inhibitor addition measured after 24 hrs in presence of 20 uM PKA inhibitor H-89; format: cell-based; method in brief: as §2
[8] = test system: 3T3-L1; test: Antiobesity activity in mouse 3T3L1 cells assessed as glycerol release at 1 uM after 24 hrs relative to control; format: functional; method in brief: as §1
[9] = test system: 3T3-L1; test: Antiobesity activity in mouse 3T3L1 cells assessed as reduction in accumulation of lipid droplets up to 100 uM administered on day 4 post differentiation induction measured on day 9 by Oil Red O staining-based microscopic analysis relative to control; format: functional, cell-based
[10] = test system: 3T3-L1; test: Antiobesity activity in mouse 3T3L1 cells assessed as increase in glycerol release up to 100 uM after 24 hrs relative to control; format: functional, cell-based
Method in brief: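 Mouse 3T3-L1 preadipocytes were differentiated from day 0 (one day post-confluence) in 10% FBS/DMEM with 0.5 mM IBMX, 0.25 μM DEX and 5 μg/mL insulin, then switched to insulin medium, then plain medium; used on day 8. Samples were dissolved in DMSO and diluted into phenol-red-free DMEM, applied for 24 h. Medium glycerol was measured with free glycerol reagent (37 °C, 5 min, A540) relative to control; 1 μM isoproterenol positive control; mean ± SEM, n=6, Dunnett's test.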

Chain of Beta-3 adrenergic receptor (Mus musculus) (P25962 whole entry): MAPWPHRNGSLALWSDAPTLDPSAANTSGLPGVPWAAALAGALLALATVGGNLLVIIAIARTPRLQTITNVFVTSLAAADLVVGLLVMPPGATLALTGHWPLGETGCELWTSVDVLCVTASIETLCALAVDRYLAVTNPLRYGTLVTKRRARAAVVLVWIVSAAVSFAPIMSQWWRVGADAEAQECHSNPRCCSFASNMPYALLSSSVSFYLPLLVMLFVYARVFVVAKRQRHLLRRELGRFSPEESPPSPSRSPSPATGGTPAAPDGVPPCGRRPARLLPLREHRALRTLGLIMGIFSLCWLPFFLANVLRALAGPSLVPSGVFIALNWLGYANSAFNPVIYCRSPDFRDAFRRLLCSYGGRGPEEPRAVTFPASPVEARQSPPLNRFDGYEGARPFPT

| Structure (SMILES) | Activity [1] | Activity [2] | Activity [3] | EC50 [3] [µM] | Activity [4] | Activity [5] | Activity [6] | Activity [7] | Activity [8] [%] | Activity [9] | Activity [10] |
| --- | --- | --- | --- | --- | --- | --- | --- | --- | --- | --- | --- |
| C=C1[C@@H](O)[C@@]2(O)OC[C@]34C2[C@@]2(C)[C@H](O)C(=O)C=C(C)[C@@H]2C[C@H]3OC(=O)[C@H](O)[C@@]14O (some centres undefined) | Dose-dependent effect | Non-Toxic | Dose-dependent effect | 14.6 | Active | inactive | inactive | Active | – | – | – |
| CC1=CC(=O)[C@@H](O)[C@]2(C)C3[C@]4(O)OC[C@@]35[C@@H](C[C@@H]12)OC(=O)[C@H](O)[C@@]5(O)[C@@]1(CO1)[C@H]4O (some centres undefined) | Dose-dependent effect | Non-Toxic | Dose-dependent effect | 8.6 | Active | inactive | inactive | Active | – | – | – |
| CC(C)NCC(O)c1ccc(O)c(O)c1 (centres undefined) [ISOPROTERENOL] | – | – | – | – | – | – | – | – | 322 | – | – |
| CC1=CC(=O)[C@@H](O)[C@]2(C)C3[C@]4(O)OC[C@@]35[C@@H](C[C@@H]12)OC(=O)[C@H](O)[C@@]5(O)[C@@](O)(CO)[C@H]4O (some centres undefined) | – | – | – | – | – | – | – | – | – | inactive | inactive |
